Calls of active or inactive are those of the source. The calls are words filed in the database; no cut-off is given here.
Tests used:
[1] = Selectivity index, ratio of IC50 for macrophages differentiated from human THP1 cells to IC50 for bloodstream form of Trypanosoma brucei brucei 427; type: toxicity, cell-based, THP-1; details: read-out: Ratio IC50
How it was run: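 Bloodstream-form T. b. brucei 427 in HMI-9 with 10% heat-inactivated FBS at 37 °C, 5% CO2: about 2,000 cells per well with serial drug dilutions for 72 h, then resazurin 45.5 μM for 4 h, fluorescence ex 528/em 590 nm. THP1-differentiated macrophages at 10⁵ cells/well: 72 h at 37 °C, MTT 4 h, A570 minus 660 nm versus untreated. Both IC50s by linear regression.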

[2] = tested on: THP-1; experiment: Cytotoxicity against macrophages differentiated from human THP1 cells assessed as cell viability after 72 hrs by MTT assay; type: cell-based; details: THP-1, 72 h
How it was run: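 THP1-differentiated macrophages, 10⁵ cells/well, adhered overnight, then exposed to a compound concentration range for 72 h at 37 °C. MTT at 0.5 mg/mL added for 4 h in the dark, and formazan dissolved in isopropanol. Absorbance read at 570 nm with 660 nm background. Viability given relative to untreated cells, and IC₅₀ from linear regression.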

[3] = Inhibition of Trypanosoma brucei FolD dehydrogenase activity assessed as formation of 5,10-CH=THF from 5,10-CH2-THF after 5 mins by spectrophotometric analysis
How it was run: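 Recombinant T. brucei FolD from E. coli BL21 (DE3), Ni²⁺-affinity purified. Assay at 27 °C in 25 mM MOPS pH 7.3 with 30 mM 2-mercaptoethanol, 35 μM mTHF and 1 mM NADP⁺, started with NADP⁺. Reaction stopped at 5 min with an equal volume of 1 M HCl, product read at 350 nm (ε 24.9 mM⁻¹ cm⁻¹). Compounds from 10 mM DMSO stocks, first tested at 0–50–100 μM. Data fitted to a competitive model by linear regression.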

[4] = tested on: Trypanosoma brucei brucei; experiment: Antiparasitic activity against bloodstream form of Trypanosoma brucei brucei 427 […] assessed as growth inhibition after 72 hrs by Alamar Blue assay; type: functional, organism-based
[5] = Competitive inhibition of recombinant Leishmania major hexahistidine-tagged FolD dehydrogenase activity expressed in Escherichia coli by Michaelis-Menten plot analysis in presence of 5,10-CH2-THF
[6] = Competitive inhibition of Pseudomonas aeruginosa FolD dehydrogenase activity
[7] = Trypanosoma brucei, 427, 72 h, read-out: IC50

SMILES	IC50 [3] [µM]	IC50 [4, 7] [µM]	Ki [3] [µM]	IC50 [4]	Ki [6] [µM]	selectivity ratio [1]	IC50 [2] [µM]	growth inhibition (GI) [4]	Ki [5] [µM]
Nc1nc(N)c(NC(=O)Nc2ccc(C(=O)O)cc2)c(=O)[nH]1	83	74	–	–	–	1.3	97	–	–
Cc1ccc(C(=O)Nc2ccc(S(=O)(=O)O)c3cc(S(=O)(=O)O)cc(S(=O)(=O)O)c23)cc1NC(=O)c1cccc(NC(=O)Nc2cccc(C(=O)Nc3cc(C(=O)Nc4ccc(S(=O)(=O)O)c5cc(S(=O)(=O)O)cc(S(=O)(=O)O)c45)ccc3C)c2)c1	–	–	–	–	–	–	–	Active	–
Nc1nc2c(c(=O)[nH]1)N1C(=O)N(c3ccc(C(=O)NC(CCC(=O)O)C(=O)O)cc3)CC1CN2 (stereo unspecified)	20	57	8.5	–	0.03	1.8	103	–	0.105
Nc1nc(N)c(NC(=O)Nc2ccc(C(=O)N[C@@H](Cc3ccc(O)cc3)C(=O)O)cc2)c(=O)[nH]1	9.3	–	7.3	Not Active	–	–	77	–	–
N=C(N)c1ccc(OCCCCCOc2ccc(C(=N)N)cc2)cc1 [PENTAMIDINE]	–	0.0016	–	–	–	–	–	–	–

Second part, led by results:

IC50 [3] [µM]	IC50 [4, 7] [µM]	Ki [3] [µM]	IC50 [4]	Ki [6] [µM]	SMILES	selectivity ratio [1]	IC50 [2] [µM]	growth inhibition (GI) [4]	Ki [5] [µM]
1	–	0.48	Not Active	–	Nc1nc(N)c(NC(=O)Nc2ccc(C(=O)N[C@@H](CCCC(=O)O)C(=O)O)cc2)c(=O)[nH]1	–	90	–	–
6.3	–	3.2	Not Active	–	C[C@H](NC(=O)c1ccc(NC(=O)Nc2c(N)nc(N)[nH]c2=O)cc1)C(=O)O	–	113	–	–
250	92	–	–	–	CCOC(=O)CC[C@H](NC(=O)c1ccc(NC(=O)Nc2c(N)nc(N)[nH]c2=O)cc1)C(=O)OCC	2.2	205	–	–
213	–	168	Not Active	–	Nc1nc(N)c(NC(=O)Nc2ccc(C(=O)NCCCC(=O)O)cc2)c(=O)[nH]1	–	98	–	–
250	89	–	–	–	CCOC(=O)c1ccc(NC(=O)Nc2c(N)nc(N)[nH]c2=O)cc1	1.1	97	–	–
2.2	49	1.1	–	–	Nc1nc(N)c(NC(=O)Nc2ccc(C(=O)N[C@@H](CCC(=O)O)C(=O)O)cc2)c(=O)[nH]1	4	194	–	–
1.1	–	0.54	Not Active	–	Nc1nc(N)c(NC(=O)Nc2ccc(C(=O)N[C@@H](Cc3ccccc3)C(=O)O)cc2)c(=O)[nH]1	–	94	–	–

Source: ChEMBL document CHEMBL3621150, “Characterization of 2,4-Diamino-6-oxo-1,6-dihydropyrimidin-5-yl Ureido Based Inhibitors of Trypanosoma brucei FolD and Testing for Antiparasitic Activity” (J Med Chem, 2015)
